Experimental data published in article PMC2729716 (Biochemistry, 2009).
Where no end group is shown, it is not given here.

Legend:
[1] = Zinc-induced aggregation by light scattering; type: physicochemical; settings: 15 µM peptide, 1 molar equivalent Zn2+, 200 mM MOPS pH 7.4, 80 mM NaCl, 1.8 mM TCEP, 20 °C, 200 s
Summary of the method: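 Wild-type and mutant peptides handled anaerobically in TCEP buffers; concentration set by A280 in 6M guanidine hydrochloride. Zn(NO3)2 hand-mixed into sample in a Peltier-held cuvette. Light scattering followed over time on a single-photon counting fluorometer; single exponential functions fitted to intensity versus time.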

HIV Vif = settings: micromolar levels of chelator; cited from earlier work
[2] = tested on: GST-Cul5 (human Cul5 amino acids 1–384); assay: HCCHp pull-down by GST-Cul5; type: binding; settings: GST control, 40 µM Zn(NO3)2 vs no zinc
Summary of the method: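 GST-Cul5 (human Cul5 residues 1–384, from E. coli) immobilised on glutathione resin, 10 min at 4 °C, in 50 mM HEPES pH 7.4, 150 mM NaCl, 200 µM TCEP; 20 µM peptide added for 10 min; split, ±40 µM Zn(NO3)2 for 10 min; six washes; SDS-PAGE, SYPRO Ruby stain; bands normalised to a 27-kDa marker and quantified against peptide and GST-Cul5 standard curves.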

## ELADQLIALYYFDCFSDSAIRKALLGHIVSPRCEYQAGHNKV (cysteines drawn unpaired) [H108A]
[1]
  Total change in scattered light intensity, rank order of peptides: H108A < H139A < H127A < wild type < C114S < C114/133S < C133S

## ELADQLIHLYYFDCFSDSAIRKALLGAIVSPRCEYQAGHNKV (cysteines drawn unpaired) [H127A]
[1]
  Total change in scattered light intensity, rank order of peptides: H108A < H139A < H127A < wild type < C114S < C114/133S < C133S

## ELADQLIHLYYFDCFSDSAIRKALLGHIVSPRSEYQAGHNKV [C133S]
[1]
  Total change in scattered light intensity, rank order of peptides: H108A < H139A < H127A < wild type < C114S < C114/133S < C133S

## ELADQLIHLYYFDSFSDSAIRKALLGHIVSPRCEYQAGHNKV [C114S]
[1]
  Total change in scattered light intensity, rank order of peptides: H108A < H139A < H127A < wild type < C114S < C114/133S < C133S

## c1ccc(CN(CCN(Cc2ccccn2)Cc2ccccn2)Cc2ccccn2)nc1 [N,N,N′,N′-tetrakis-(2-pyridylmethyl) ethylenediamine]
HIV Vif
  Effect of chelator on Cul5 recruitment and APOBEC3G degradation: inhibits Cul5 recruitment and APOBEC3G degradation

## ELADQLIHLYYFDCFSDSAIRKALLGHIVSPRCEYQAGHNKV (cysteines drawn unpaired) [HCCHp]
[1]
  Total change in scattered light intensity, rank order of peptides: H108A < H139A < H127A < wild type < C114S < C114/133S < C133S
[2]
  Change in amount of HCCHp bound to GST when zinc was included: did not increase significantly

## ELADQLIHLYYFDCFSDSAIRKALLGHIVSPRCEYQAGANKV (cysteines drawn unpaired) [H139A]
[1]
  Total change in scattered light intensity, rank order of peptides: H108A < H139A < H127A < wild type < C114S < C114/133S < C133S
